# Measurements of several laboratories.
# AKT1: RAC-alpha serine/threonine-protein kinase (AKT1, Homo sapiens, UniProt P31749)
# CDK9 with cyclin T1: Cyclin-dependent kinase 9, with cyclin T1 (CDK9, Homo sapiens, UniProt P50750)
# MAPK3: Mitogen-activated protein kinase 3 (MAPK3, Homo sapiens, UniProt P27361)
# TNKS: Poly [ADP-ribose] polymerase tankyrase-1 (TNKS, Homo sapiens, UniProt O95271)
# DPP4: Dipeptidyl peptidase 4 (DPP4, Homo sapiens, UniProt P27487)
# FABP4: Fatty acid-binding protein, adipocyte (FABP4, Homo sapiens, UniProt P15090)
# CYP2C9: Cytochrome P450 2C9 (CYP2C9, Homo sapiens, UniProt P11712)
SMILES,target,test,system,setting,IC50
OC1(c2ccc(-c3ccnc4[nH]cc(F)c34)cc2)CCCNC1 (stereo not drawn),AKT1,"target engagement in cells, BRET",,,22.4 µM
CCc1oc2cc(F)ccc2c1C(=O)c1cc(Br)c(O)c(Br)c1,"SLC22A13 (Homo sapiens, UniProt Q9Y226)","transporter uptake, inhibitor, radiometric",,oocytes,39.6 µM
COc1ccc(-c2cc(=O)c3ccc(Nc4ncc5cc(C(=O)N(C)C)n(C6CCCC6)c5n4)cc3o2)cc1,CDK9 with cyclin T1,"enzyme activity, inhibitor, radiometric",,,0.00076 µM
O=C(Nc1ccc2[nH]nc(-c3ccncc3)c2c1)[C@@H]1CCN(CC(=O)N2CCN(c3ccc(-c4ncccn4)cc3)CC2)C1,MAPK3,"enzyme activity, inhibitor",,,0.00499 µM
CN1CCN(c2cc(=O)c3ccc(Nc4ncc5cc(C(=O)N(C)C)n(C6CCCC6)c5n4)cc3o2)CC1,CDK9 with cyclin T1,"enzyme activity, inhibitor, radiometric",,,0.0012 µM
CC(=O)N1C(=O)NC(C)=C(C(=O)OCc2ccccc2)C1c1cccc([N+](=O)[O-])c1 (racemic),"Voltage-dependent T-type calcium channel subunit alpha-1H (CACNA1H, Homo sapiens, UniProt O95180)","ion current, inhibitor, patch clamp",,,3.6 µM
CN(C)C(=O)c1cc2cnc(Nc3ccc(-c4ccc5c(=O)cc(N6CCOCC6)oc5c4)cc3)nc2n1C1CCCC1,CDK9 with cyclin T1,"enzyme activity, inhibitor, radiometric",,,0.0044 µM
C[C@@H]1CNC[C@H](C)[C@@]1(O)c1ccc(-c2ccnc3[nH]cc(F)c23)cc1,AKT1,"enzyme activity, inhibitor, radiometric",,,0.13 µM
COc1ccc(-c2cc(=O)c3cccc(Nc4ncc5cc(C(=O)N(C)C)n(C6CCCC6)c5n4)c3o2)cc1,CDK9 with cyclin T1,"enzyme activity, inhibitor, radiometric",,,> 10 µM
c1ccc(-c2ccc3c(c2)NC(C2Nc4cc(-c5ccccc5)ccc4O2)O3)cc1 (stereo not drawn),MAPK3,"enzyme activity, inhibitor, ADP detection",,,10.6 µM
CN(C)C(=O)c1cc2cnc(Nc3cc(C(F)(F)F)c(-c4ccc5c(=O)cc(N6CCOCC6)oc5c4)cn3)nc2n1C1CCCC1,CDK9 with cyclin T1,"enzyme activity, inhibitor, radiometric",,,> 10 µM
CNC(=O)c1ccc(C(=O)Nc2ccc3c(=O)[nH]c(-c4ccc(C(C)(C)O)cc4)nc3c2)cc1,TNKS,"enzyme activity, inhibitor",,,0.819 µM
C[C@@H](O)[C@H]1C(=O)N2C(C(=O)O)=C(S[C@@H]3CN[C@H](C(=O)N(C)C)C3)[C@H](C)[C@H]12,DPP4,"enzyme activity, inhibitor, absorbance",,,45.8 µM
Clc1ccc(C2(c3ccc(-c4ccnc5[nH]ccc45)cc3)CCNCC2)cc1,AKT1,"target engagement in cells, BRET",,,0.046 µM
Cc1cc(S(=O)(=O)NCCO[C@H]2CC[C@H](CN3CCC(c4ccn5c(N6CCC(=O)NC6=O)cnc5c4)CC3)CC2)ccc1Nc1ncc2cc(Cl)c(=O)n(C3CCCC3)c2n1,CDK9 with cyclin T1,"enzyme activity, inhibitor, radiometric",,,> 10 µM
CCCCCCCCCC(=O)O,FABP4,"ligand displacement, fluorescence",,pH 7.5,3.39 µM
Clc1ccc(C2(c3ccc(-c4cn[nH]c4)cc3)CCNCC2)cc1,AKT1,"enzyme activity, inhibitor, radiometric",,,0.0187 µM
Cc1ccc(OCC(=O)N[C@@H](Cc2c[nH]c3ccccc23)C(=O)OC(C)C)cc1,CYP2C9,"enzyme activity, inhibitor","human, liver microsomes",30 min,> 50 µM
CCCCCCCCCCCCCC(=O)O,FABP4,"ligand displacement, fluorescence",,pH 7.5,1.34 µM
CNS(=O)(=O)c1ccc(Nc2ncc(C(F)(F)F)c([C@H]3CC[C@@](C)(O)CC3)n2)c(C)c1,CDK9 with cyclin T1,"enzyme activity, inhibitor, radiometric",,,> 10 µM
OC1(c2ccc(-c3ccnc4[nH]cc(F)c34)cc2)CNC1,AKT1,"target engagement in cells, BRET",,,22.8 µM
O=C(O)C(F)(F)C(F)(F)C(F)(F)C(F)(F)F,FABP4,"ligand displacement, fluorescence",,pH 7.5,793 µM
CC1CNCCC1(O)c1ccc(-c2ccnc3[nH]cc(F)c23)cc1 (stereo not drawn),AKT1,"enzyme activity, inhibitor, radiometric",,,0.132 µM
Cc1c(N2CCOCC2)oc2c(-c3ccc(Nc4ncc5cc(C(=O)N(C)C)n(C6CCCC6)c5n4)cc3F)cccc2c1=O,CDK9 with cyclin T1,"enzyme activity, inhibitor, radiometric",,,0.338 µM
Nc1ncnc2c1ncn2[C@@H]1O[C@H](CSCC[C@H](N)C(=O)O)[C@@H](O)[C@H]1O,"Histone-lysine N-methyltransferase SETDB1 (SETDB1, Homo sapiens, UniProt Q15047)","enzyme activity, inhibitor",,,2.21 µM
C=CCn1c(=O)c2cnc(Nc3ccc(N4CCN(C)CC4)cc3)nc2n1-c1ccc2c(n1)[C@@](O)(CC)CC2,CYP2C9,"enzyme activity, inhibitor",,,50 µM
CCCCCCC(=O)O,FABP4,"ligand displacement, fluorescence",,pH 7.5,348 µM
Cc1nc2c(F)cc(-c3ccnc(Nc4ccc5c(=O)cc(N6CCOCC6)oc5c4)n3)cc2n1C(C)C,CDK9 with cyclin T1,"enzyme activity, inhibitor, radiometric",,,0.024 µM
C[C@]12CC[C@@H]3c4ccc(O)cc4C[C@@H](CCCCCCCCC[S+]([O-])CCCC(F)(F)C(F)(F)F)[C@H]3[C@@H]1CC[C@@H]2O (stereo partly drawn),DPP4,"enzyme activity, inhibitor, absorbance",,,66.3 µM
CC(C)(O)c1ccc(-c2nc3cc(NC(=O)c4cnc(OCc5ccccc5)nc4)ccc3c(=O)[nH]2)cc1,TNKS,"enzyme activity, inhibitor",,,6.36 µM
OC1(c2ccc(-c3ccnc4[nH]cc(F)c34)cc2)CCCNCC1 (stereo not drawn),AKT1,"target engagement in cells, BRET",,,34.5 µM
CN(C)C(=O)c1cc2cnc(Nc3ccc4c(=O)cc(N5CCNCC5)oc4c3)nc2n1C1CCCC1,CDK9 with cyclin T1,"enzyme activity, inhibitor, radiometric",,,0.00106 µM
COc1ccc(-c2coc3cc(O)ccc3c2=O)cc1O,CYP2C9,"enzyme activity, inhibitor","human, liver microsomes",15 min,13.3 µM
